In the library only some 5.6% were active in any assay of this set; here they are far more common.
CHOP inh – inhibitors of CHOP induction in ER stress response; CHO-K1 CHOP-promoter luciferase, tunicamycin-induced, 15-18 h; inhibition, % at 10 µM; 3.8% of 220,000 active; AID 2732;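 active = compounds that reduced the stress-induced luciferase reporter signal by more than about 70% of percent inhibition, limit read from the data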;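 also: 0% = tunicamycin plus vehicle and 100% = wells without tunicamycin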
GRIN3A LBD mod – NR3A (human) ligand-binding domain modulation; NR3A LBD differential scanning fluorimetry, Tm shift; 0% = protein alone, 100% = glycine-bound protein; Tm shift relative to glycine control, % at 25 µM; 2.5% of 340,000 active; AID 1259313;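 active = melting temperature shift of at least 10% of the positive control shift, at one fixed dose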
CHOP UPR activ – activators of apoptotic arm of unfolded protein response (CHOP); activation, % at 10 µM; 0.34% of 330,000 active; CHO-CHOP luciferase reporter, UPR activation, luminescence; percent of tunicamycin response over DMSO baseline;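 active = at 10 µM dose, activation of 40% or more, normalized to positive control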;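 also: 100% = tunicamycin at 10 µg/mL and 0% = DMSO alone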
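System: CHO-CHOP luciferase reporter cell line; amount: 500 cells/well; buffer or medium: F12 medium containing 10% fetal bovine serum; incubation: 6 h compound exposure at 37 °C after overnight seeding; measured by: luciferase luminescence after 10 min with Steady-Glo reagent; evaluation: % reporter activation, DMSO baseline versus tunicamycin full activation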
MPTP block – inhibitors of mitochondrial permeability transition pore; inhibition, % at 10 µM; 1.4% of 360,000 active; isolated mouse mitochondria, Ca2+ swelling absorbance, 30 min;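 active = inhibition of 50% or more, scaled per plate between neutral and stimulator controls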;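 also: 0% = DMSO wells given calcium and 100% = 1 mM EGTA wells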
UPR XBP1 act – activators of adaptive arm of unfolded protein response (XBP1) | AID 463104 | 0.33% of 330,000 active | CHO-XBP1 luciferase reporter, IRE1-XBP1 UPR activation, luminescence; percent of tunicamycin response, DMSO as zero | activation, % at 20 µM;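 active = versus positive control, 20 µM dose yields 30% or more activation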;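 also: 100% = tunicamycin at 10 µg/mL and 0% = DMSO only wells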
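Material: CHO cell line with stable XBP1 luciferase reporter; schedule: 16-18 h cell attachment at 37 °C, then 6 h compound exposure; signal: glow luminescence from Steady-Glo reagent; medium: serum-containing F12 medium, 10% FBS; benchmarks: tunicamycin 10 µg/mL and vehicle-only wells; read-out: percent activation relative to tunicamycin reference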
aDG glyco up – alpha-DG glycosylation activation. Pro5-aDG cells, alpha-DG glycosylation AlphaScreen (IIH6); 0% Pro5, 100% B10-LARGE cell signal. activation, % at 10 µM. 0.22% of 360,000 active. AID 624168;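 active = activation of at least 8% versus controls, or a plate z-score of at least 8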;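 also: Pro5 are CHO cells carrying HIG-tagged alpha-DG that lacks glycosylation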
Numbers without * were called inactive; / = not tested or not shown.

SMILES	CHOP inh	GRIN3A LBD mod	CHOP UPR activ	MPTP block	UPR XBP1 act	aDG glyco up
Cn1c(=O)c2[nH]c(-c3ccccc3)c(O)c2n(C)c1=O	16	12*	3	-2	-2	1
CCOC(=O)N1CCN(C(=O)c2cc(COc3cccc(C(C)=O)c3)on2)CC1	/	7	3	0	0	0
CC(C)CCN1C(=O)c2ccc(C(=O)Nc3ccccn3)cc2C1=O	/	0	2	2	-3	0
O=C1COc2ccc(S(=O)(=O)N3CCN(c4ccccc4F)CC3)cc2N1	/	12*	-2	-2	-3	0
Cc1ccc(C(=O)Nc2ccc3ccccc3c2)cc1	/	16*	-7	0	-11	0
Cc1cccc(C)c1NC(=O)CN1C(=O)NC(C)(C2CC2)C1=O (stereo not given)	/	-2	0	-1	2	0
O=C(NCCc1ccc(Cl)cc1)c1ccc(Br)s1	/	-1	4	-2	5	0
COc1c2c(c(OC)c3ccccc13)[C@@]1(OC2)O[C@H](CCO)C[C@H](O)[C@H]1O	/	/	/	-1	/	0
CC(C)CC(=O)Nc1nnc(S(=O)(=O)N2CCc3ccccc32)s1	/	1	0	1	-3	0
NC1=NN(c2c(Cl)cc(Cl)cc2Cl)C(=O)C1	/	0	/	-1	/	1
O=C(Nc1ccccc1Cl)c1cc(=O)c2ccccc2o1	/	1	1	0	-1	0
O=C(CSc1nnc(CNc2ccccc2)o1)N1CCCc2ccccc21	-3	2	0	-1	0	0
Cc1ccc(-c2cc3nc(-c4ccc(Br)cc4)cc(N)n3n2)cc1	52	39*	0	10	-2	0
NC(=S)NNC(=O)/C(=C/c1ccc(Br)cc1)NC(=O)c1ccccc1	-4	13*	-2	-1	-2	0
O=C(/C=C/c1cccs1)Nc1cccc(NC(=O)/C=C/c2cccs2)n1	-32	24*	10	8	4	-1
N#CCSc1nnc(CNc2cccc(Cl)c2)o1	10	14*	-1	1	1	0
O=C(Nc1cccc(F)c1)Nc1ccc2c(c1)OCO2	/	37*	5	18	1	0
O=C1/C(=C\c2ccc(O)c(O)c2)SC(=S)N1Cc1ccccc1	/	29*	9	38	18	0
Cc1cccc(/C=C\c2nc3ccccc3c(=O)[nH]2)c1	101*	0	1	0	-2	0
C=CCCC(=O)Nc1nc(C)c(-c2csc(Nc3cc(OC)ccc3OC)n2)s1	75*	-2	0	0	2	0
CC(=O)Nc1nc(C)c(CCC2OCCO2)c(=O)[nH]1	4	12*	-1	0	-4	0
O=C(NC(=S)N(Cc1ccccc1)c1ccccn1)C1CC1	-12	17*	-2	-1	0	0
O=C(CS(=O)(=O)c1c[nH]c2ccccc12)Nc1ccc(F)cc1	/	13*	-1	-1	-3	0
O=C(CN1C(=O)NC2(CCCCC2)C1=O)NCc1ccc2c(c1)OCO2	-3	-1	0	0	0	0
S=c1[nH]nc(C2CCCCC2)n1/N=C/c1ccc(Br)s1	95*	-7	-3	11	3	0
SMILES	CHOP inh	GRIN3A LBD mod	CHOP UPR activ	MPTP block	UPR XBP1 act	aDG glyco up
O=C(COc1ccc(/C=N/NC(=O)c2ccccc2Br)cc1)Nc1ccccc1	/	3	2	1	-4	0
CCCC(NC(=S)NCC1CCCO1)C12CC3CC(CC(C3)C1)C2 (stereo not given)	83*	0	12	0	3	2
COc1cc(Cl)c(C)cc1NC(=O)CSC1=NCCS1	/	20*	-1	0	0	0
CC1NC(=O)c2cccnc2-n2c1nc1ccccc1c2=O (stereo not given)	/	/	/	0	/	0
Cc1ccc(S(=O)(=O)C=CS(=O)(=O)c2ccc(C)cc2)cc1	/	/	/	-1	/	0
Cc1ccc(C(=O)OCC(=O)NCCc2ccccc2)cc1C	/	2	0	-2	1	0
O=C(CCN1C(=O)/C(=C\c2ccccc2)SC1=S)Nc1ccc(C(=O)O)cc1	/	6	0	0	0	0
COc1ccc(OC)c(NC(=O)C2(C)CCN2CCOc2ccccc2)c1 (stereo not given)	/	/	/	-1	/	0
Cc1cc(C(=O)N/N=C/c2ccco2)n[nH]1	-6	-1	3	0	-2	0
CC(/C=C1\SC(=S)N(CCC(=O)Nc2ccc(O)cc2)C1=O)=C\c1ccccc1	/	14*	9	0	1	0
COc1ccc(-n2c(N)c(-c3nc4ccccc4n3C)sc2=S)cc1	28	1	2	8	3	0
Cc1ccc(S(=O)(=O)N2CCOCC2)cc1NC(=O)COc1ccccc1Cc1ccccc1	/	0	0	1	-3	1
COC(=O)c1sccc1N/N=C/c1ccc(OC)c(OC)c1OC	-5	-4	7	-7	4	0
O=C(c1ccc(COc2ccccc2Br)o1)N1N=C(C(F)F)CC1(O)C(F)F (stereo not given)	89*	5	1	7	-2	0
CCOC(=O)C1CCCN(C(=O)CN2C(=O)c3ccccc3S2(=O)=O)C1 (stereo not given)	/	0	1	0	1	0
CN(C)S(=O)(=O)c1ccc(NC(=O)COc2cccc3c2OC(C)(C)C3)cc1	/	0	1	-1	-3	0
Cc1[nH]c2ccccc2c1C(=O)/C=C/c1ccccc1Cl	90*	27*	6	14	4	0
COc1cc(/C=C(\C#N)C(=O)Nc2cc(C(F)(F)F)ccc2Cl)ccc1OCC(=O)Nc1cccc(C(F)(F)F)c1	74*	1	1	-2	-3	0
COc1ccc(C2CC(c3ccccc3C(F)(F)F)=NN2c2ccc(S(N)(=O)=O)cc2)cc1 (stereo not given)	/	18*	4	0	1	2
COc1ccccc1NS(=O)(=O)c1cccc(NC(=O)NCCCl)c1	15	-1	0	6	-1	0
CC(=O)c1ccc(S(=O)(=O)N(C)CC(=O)NCc2ccco2)cc1	/	0	3	0	8	0
CC(NC(=O)Cn1ncc(Cl)c(Cl)c1=O)C12CC3CC(CC(C3)C1)C2 (stereo not given)	109*	0	/	3	/	0
CCc1ccccc1N(C)C(=O)CCc1nc(-c2ccc(C)cc2)no1	77*	2	1	-3	-2	0
